# Assays:
# CCRF-CEM [1] = assay: Inhibition of mitosis in human CCRF-CEM cells assessed as pH3Ser10 positive cells at IC50 after 24 hrs by flow cytometric analysis (reference value: 1.74%); assay type: functional
# Hepatitis C virus [2] = assay: Anti-HCV activity against Hepatitis C virus genotype 2a infected in human Huh7 replicon cells after 96 hrs by luciferase reporter gene assay; assay type: functional, cell-based, Hepacivirus hominis; details: Huh-7, 96 h
# CCRF-CEM [3] = assay: Inhibition of DNA synthesis in human CCRF-CEM cells assessed as decrease in BrdU incorporation by measuring synthesized DNA levels at IC50 after 24 hrs by propidium iodide staining-based flow cytometric analysis (reference value: 52.66%); assay type: functional
# U2OS = assay: Cytotoxicity against human U2OS cells assessed as cell growth inhibition after 72 hrs by MTS assay; assay type: functional, cell-based
# [4] = Drug level in human BJ cells at 10 umol/L measured per 5 x 10^5 cells after 1 hr by UPLC-MS/MS analysis; assay type: ADME, cell-based; details: 10 µM
# [5] = Drug level in human HCT116 cells at 10 umol/L measured per 5 x 10^5 cells after 3 hrs by UPLC-MS/MS analysis; assay type: ADME, cell-based; details: hct-116, 3 h, 10 µM
# CCRF-CEM [6] = assay: Cell cycle arrest in human CCRF-CEM cells assessed as accumulation at S phase at IC50 after 24 hrs by propidium iodide staining-based flow cytometric analysis (reference value: 44.20%); assay type: functional
# CCRF-CEM [7] = assay: Inhibition of DNA synthesis in human CCRF-CEM cells assessed as decrease in BrdU incorporation by measuring synthesized DNA levels at 5 times IC50 after 24 hrs by propidium iodide staining-based flow cytometric analysis (reference value: 52.66%); assay type: functional
# CCRF-CEM [8] = assay: Cell cycle arrest in human CCRF-CEM cells assessed as accumulation at G0/G1 phase at 5 times IC50 after 24 hrs by propidium iodide staining-based flow cytometric analysis (reference value: 41.11%); assay type: functional
# [9] = Drug level in human HCT116 cells at 1 umol/L measured per 5 x 10^5 cells after 3 hrs by UPLC-MS/MS analysis; assay type: ADME, cell-based; details: hct-116, 3 h, 1 µM
# CCRF-CEM [10] = assay: Inhibition of RNA synthesis in human CCRF-CEM cells assessed as decrease in BrU incorporation by measuring synthesized RNA levels at IC50 after 24 hrs by propidium iodide staining-based flow cytometric method (reference value: 53.09%); assay type: functional
# CCRF-CEM [11] = assay: Cell cycle arrest in human CCRF-CEM cells assessed as accumulation at G2/M phase at 5 times IC50 after 24 hrs by propidium iodide staining-based flow cytometric analysis (reference value: 14.70%); assay type: functional
# K562 = assay: Cytotoxicity against human K562 cells assessed as cell growth inhibition after 72 hrs by MTS assay; assay type: functional, cell-based; details: K562, 72 h
# Outline: (§1)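 Cells were exposed to compound for 3 days, then stained with MTS as a quantitative metabolic read-out. IC50 is the concentration that inhibits cell growth by 50%.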
# A549 = assay: Cytotoxicity against human A549 cells assessed as cell growth inhibition after 72 hrs by MTS assay; assay type: functional, cell-based; details: A549, 72 h; outline: as §1
# [12] = Cytotoxicity against human HuH7 cells; assay type: cell-based, Huh-7
# [13] = Drug level in human HCT116 cells at 10 umol/L measured per 5 x 10^5 cells after 1 hr by UPLC-MS/MS analysis; assay type: ADME, cell-based; details: hct-116, 1 h, 10 µM
# CCRF-CEM [14] = assay: Inhibition of RNA synthesis in human CCRF-CEM cells assessed as decrease in BrU incorporation by measuring synthesized RNA levels at 5 times IC50 after 24 hrs by propidium iodide staining-based flow cytometric method (reference value: 53.09%); assay type: functional
# [15] = Drug level in human BJ cells at 1 umol/L measured per 5 x 10^5 cells after 3 hrs by UPLC-MS/MS analysis; assay type: ADME, cell-based; details: 1 µM
# Hepatitis C virus [16] = assay: Anti-HCV activity against Hepatitis C virus genotype 1b infected in human Huh7 replicon cells after 96 hrs by luciferase reporter gene assay; assay type: functional, cell-based, Hepacivirus hominis; details: Huh-7, 96 h
# [17] = Drug level in human BJ cells at 10 umol/L measured per 5 x 10^5 cells after 3 hrs by UPLC-MS/MS analysis; assay type: ADME, cell-based; details: 10 µM
# CCRF-CEM [18] = assay: Induction of apoptosis in human CCRF-CEM cells assessed as accumulation at subG1 phase at 5 times IC50 after 24 hrs by propidium iodide staining-based flow cytometric analysis (reference value: 2.32%); assay type: functional
# MRC5 = assay: Cytotoxicity against human MRC5 cells assessed as cell growth inhibition after 72 hrs by MTS assay; assay type: cell-based; details: MRC5, 72 h; outline: as §1
# [19] = Drug level in human HCT116 cells at 1 umol/L measured per 5 x 10^5 cells after 1 hr by UPLC-MS/MS analysis; assay type: ADME, cell-based; details: hct-116, 1 h, 1 µM
# CCRF-CEM [20] = assay: Inhibition of mitosis in human CCRF-CEM cells assessed as pH3Ser10 positive cells at 5 times IC50 after 24 hrs by flow cytometric analysis (reference value: 1.74%); assay type: functional
# CCRF-CEM [21] = assay: Cell cycle arrest in human CCRF-CEM cells assessed as accumulation at G2/M phase at IC50 after 24 hrs by propidium iodide staining-based flow cytometric analysis (reference value: 14.70%); assay type: functional
# CCRF-CEM [22] = assay: Cell cycle arrest in human CCRF-CEM cells assessed as accumulation at G0/G1 phase at IC50 after 24 hrs by propidium iodide staining-based flow cytometric analysis (reference value: 41.11%); assay type: functional
# HCT-116 [23] = assay: Cytotoxicity against human HCT116 cells assessed as cell growth inhibition after 72 hrs by MTS assay; assay type: functional, cell-based; details: HCT-116, 72 h; outline: as §1
# [24] = Drug level in human BJ cells at 1 umol/L measured per 5 x 10^5 cells after 1 hr by UPLC-MS/MS analysis; assay type: ADME, cell-based; details: 1 µM
# BJ = assay: Cytotoxicity against human BJ cells assessed as cell growth inhibition after 72 hrs by MTS assay; assay type: cell-based; outline: as §1
# HL-60 = assay: Cytotoxicity against human HL60 cells assessed as reduction in cell viability after 72 hrs by XTT assay; assay type: functional, cell-based; details: HL-60, 72 h
# Outline: (§2)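 Cells were incubated with compound for 3 days. Viability was then measured with the XTT tetrazolium assay.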
# CCRF-CEM [25] = assay: Inhibition of mitosis in human CCRF-CEM cells assessed as pH3Ser10 positive cells after 24 hrs by flow cytometric analysis; assay type: functional, cell-based
# CCRF-CEM [26] = assay: Cytotoxicity against human CCRF-CEM cells assessed as cell growth inhibition after 72 hrs by MTS assay
# CCRF-CEM [27] = assay: Induction of apoptosis in human CCRF-CEM cells assessed as accumulation at subG1 phase at IC50 after 24 hrs by propidium iodide staining-based flow cytometric analysis (reference value: 2.32%); assay type: functional
# [28] = Cytotoxicity against mrp-1/mdr-1 overexpressing human CEM-DNR-bulk cells assessed as cell growth inhibition after 72 hrs by MTS assay; assay type: functional, cell-based
# Outline: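 Cells were exposed to compound for 3 days, then stained with MTS as a quantitative metabolic read-out.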
# HepG2 = assay: Cytotoxicity against human HepG2 cells assessed as reduction in cell viability after 72 hrs by XTT assay; assay type: functional, cell-based; details: HepG2, 72 h; outline: as §2
# CCRF-CEM [29] = assay: Cell cycle arrest in human CCRF-CEM cells assessed as accumulation at S phase at 5 times IC50 after 24 hrs by propidium iodide staining-based flow cytometric analysis (reference value: 44.20%); assay type: functional
# HeLa S3 = assay: Cytotoxicity against human HeLaS3 cells assessed as reduction in cell viability after 72 hrs by XTT assay; assay type: functional, cell-based; details: HeLa S3, 72 h; outline: as §2
# [30] = Cytotoxicity against human K562-TAX cells assessed as cell growth inhibition after 72 hrs by MTS assay; assay type: functional, cell-based; outline: as §1
# HCT-116 [31] = assay: Cytotoxicity against p53 deficient human HCT116 cells assessed as cell growth inhibition after 72 hrs by MTS assay; assay type: functional, cell-based; details: HCT-116, 72 h; outline: as §1
Compound,pH3Ser10+ cells (%) (CCRF-CEM [1]),EC50 (Hepatitis C virus [2]),BrdU+ cells (%) (CCRF-CEM [3]),IC50 (U2OS),Activity (CCRF-CEM [6]),BrdU+ cells (%) (CCRF-CEM [7]),Activity (CCRF-CEM [8]),BrU+ cells (%) (CCRF-CEM [10]),Activity (CCRF-CEM [11]),IC50 (K562),IC50 (A549),CC50 [12],BrU+ cells (%) (CCRF-CEM [14]),EC50 (Hepatitis C virus [16]),Activity (CCRF-CEM [18]),IC50 (MRC5),pH3Ser10+ cells (%) (CCRF-CEM [20]),Activity (CCRF-CEM [21]),Activity (CCRF-CEM [22]),IC50 (HCT-116 [23]),also measured
CSc1ncnc2c1c1sccc1n2[C@@H]1O[C@H](CO)[C@@H](O)[C@H]1O,1.92%,340 nM,51.67%,460 nM,34.12%,51.49%,41.28%,1.46%,20.61%,350 nM,660 nM,> 44400 nM,0.16%,470 nM,18.15%,9010 nM,1.03%,21.65%,44.14%,50 nM,Drug uptake [4]: 2298.3 pmol; Drug uptake [5]: 1299 pmol; Drug uptake [9]: 602.8 pmol; Drug uptake [13]: 525.5 pmol; Drug uptake [15]: 1750.5 pmol; Drug uptake [17]: 3161.5 pmol; Drug uptake [19]: 105.4 pmol; Drug uptake [24]: 711.7 pmol; IC50 (BJ): 1250 nM; IC50 (HL-60): 510 nM; Activity (CCRF-CEM [25]): Dose-dependent effect; IC50 (CCRF-CEM [26]): 27 nM; Activity (CCRF-CEM [27]): 10.83%; IC50 [28]: 1460 nM; IC50 (HepG2): 360 nM; Activity (CCRF-CEM [29]): 38.11%; IC50 (HeLa S3): 720 nM; IC50 [30]: 2200 nM; IC50 (HCT-116 [31]): 90 nM
Cc1ncnc2c1c1ccsc1n2[C@@H]1O[C@H](CO)[C@@H](O)[C@H]1O,1.37%,240 nM,54.48%,560 nM,45.57%,54.08%,35.09%,38.29%,13.74%,460 nM,720 nM,> 44400 nM,18.84%,60 nM,3.83%,> 50000 nM,1.37%,13.76%,40.67%,400 nM,IC50 (BJ): > 50000 nM; IC50 (HL-60): 370 nM; Activity (CCRF-CEM [25]): Dose-dependent effect; IC50 (CCRF-CEM [26]): 30 nM; Activity (CCRF-CEM [27]): 2.35%; IC50 [28]: 33900 nM; IC50 (HepG2): 470 nM; Activity (CCRF-CEM [29]): 51.16%; IC50 (HeLa S3): 570 nM; IC50 [30]: 47600 nM; IC50 (HCT-116 [31]): 330 nM
